# Reference: ChEMBL document CHEMBL5724801, “EUbOPEN Chemogenomics Library - Multiplex” (2024)
# “And” between values parts separate entries of the source, which are not always exact repeats. Equal values may be shown once.
# Tested on: Fibroblast
# Assay: Multiplex assay against human fibroblast
# Format: toxicity, cell-based
# Outline: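 Phenotypes for tubulin, mitochondrial mass and membrane permeability are expressed as per cents of healthy-nucleus cells. Cells were stained live at seeding with Hoechst33342, BioTracker Green Microtubule Cytoskeleton Dye, MitoTracker Red and Annexin V Alexa Fluor 680, then imaged after compound addition on a CQ1 microscope at 37°C and 5% CO2. Machine-learning gating in CellPathfinder separated Hoechst high-intensity objects from normal cells, divided normal cells by nuclear state (healthy, pyknosed, fragmented) and divided pyknosed cells into mitotic or apoptotic.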
# [1] = 12 h, 1 µM, compound concentration 1 uM
# [2] = 12 h, 10 µM, compound concentration 10 uM
# [3] = 24 h, 1 µM, compound concentration 1 uM
# [4] = 24 h, 10 µM, compound concentration 10 uM
# [5] = 48 h, 1 µM, compound concentration 1 uM
# [6] = 48 h, 10 µM, compound concentration 10 uM
compound,measurement,setting,value
COCCn1c(C)c(C)s/c1=N\C(=O)C1C(C)(C)C1(C)C,Population Apoptotic (%),[1],43% and 40%
same,Population Fragmented Nuclei (%),[1],18% and 22%
same,Population Healthy Nuclei (%),[1],69% and 57%
same,Population Hoechst High Intensity Objects (%),[1],0% and 4%
same,Population Membrane Permeable-Phenotype (%),[1],0% and 1%
same,Population Mitochondria Different-Phenotype (%),[1],7% and 5%
same,Population Mitotic Cells (%),[1],56% and 60%
same,Population Normal (%),[1],99% and 95%
same,Population Pyknosed Nuclei (%),[1],11% and 19%
same,Population Tubulin-Different-Phenotype (%),[1],34% and 32%
same,Total Cell Count,[1],136 and 133
same,Population Apoptotic (%),[2],64% and 37%
same,Population Fragmented Nuclei (%),[2],19% and 38%
same,Population Healthy Nuclei (%),[2],59% and 40%
same,Population Hoechst High Intensity Objects (%),[2],2% and 6%
same,Population Mitochondria Different-Phenotype (%),[2],14% and 8%
same,Population Mitotic Cells (%),[2],35% and 62%
same,Population Normal (%),[2],97% and 93%
same,Population Pyknosed Nuclei (%),[2],20% and 21%
same,Population Tubulin-Different-Phenotype (%),[2],56% and 64%
same,Total Cell Count,[2],167 and 120
same,Population Apoptotic (%),[3],64% and 54%
same,Population Fragmented Nuclei (%),[3],15% and 28%
same,Population Healthy Nuclei (%),[3],72% and 54%
same,Population Hoechst High Intensity Objects (%),[3],2% and 3%
same,Population Membrane Permeable-Phenotype (%),[3],1% and 5%
same,Population Mitochondria Different-Phenotype (%),[3],5%
same,Population Mitotic Cells (%),[3],35% and 45%
same,Population Normal (%),[3],97% and 96%
same,Population Pyknosed Nuclei (%),[3],11% and 17%
same,Population Tubulin-Different-Phenotype (%),[3],38% and 37%
same,Total Cell Count,[3],122 and 132
same,Population Apoptotic (%),[4],68% and 33%
same,Population Fragmented Nuclei (%),[4],20% and 40%
same,Population Healthy Nuclei (%),[4],59% and 36%
same,Population Hoechst High Intensity Objects (%),[4],4% and 3%
same,Population Membrane Permeable-Phenotype (%),[4],0% and 11%
same,Population Mitochondria Different-Phenotype (%),[4],15% and 19%
same,Population Mitotic Cells (%),[4],31% and 66%
same,Population Normal (%),[4],95% and 96%
same,Population Pyknosed Nuclei (%),[4],19% and 23%
same,Population Tubulin-Different-Phenotype (%),[4],61% and 66%
same,Total Cell Count,[4],154 and 120
same,Population Apoptotic (%),[5],60%
same,Population Fragmented Nuclei (%),[5],23% and 31%
same,Population Healthy Nuclei (%),[5],63% and 56%
same,Population Hoechst High Intensity Objects (%),[5],4% and 7%
same,Population Membrane Permeable-Phenotype (%),[5],0% and 2%
same,Population Mitochondria Different-Phenotype (%),[5],4%
same,Population Mitotic Cells (%),[5],40%
same,Population Normal (%),[5],95% and 92%
same,Population Pyknosed Nuclei (%),[5],12% and 11%
same,Population Tubulin-Different-Phenotype (%),[5],43% and 45%
same,Total Cell Count,[5],123 and 140
same,Population Apoptotic (%),[6],75% and 58%
same,Population Fragmented Nuclei (%),[6],23% and 49%
same,Population Healthy Nuclei (%),[6],56% and 34%
same,Population Hoechst High Intensity Objects (%),[6],7% and 8%
same,Population Membrane Permeable-Phenotype (%),[6],0% and 14%
same,Population Mitochondria Different-Phenotype (%),[6],22% and 11%
same,Population Mitotic Cells (%),[6],25% and 41%
same,Population Normal (%),[6],92% and 91%
same,Population Pyknosed Nuclei (%),[6],20% and 16%
same,Population Tubulin-Different-Phenotype (%),[6],67% and 65%
same,Total Cell Count,[6],151 and 111
N#Cc1cc(F)cc(-c2nc(-c3ccc(F)cn3)no2)c1,Population Apoptotic (%),[1],28% and 38%
same,Population Fragmented Nuclei (%),[1],21% and 32%
same,Population Healthy Nuclei (%),[1],63% and 37%
same,Population Hoechst High Intensity Objects (%),[1],0% and 6%
same,Population Mitochondria Different-Phenotype (%),[1],5% and 6%
same,Population Mitotic Cells (%),[1],71% and 61%
same,Population Normal (%),[1],100% and 93%
same,Population Pyknosed Nuclei (%),[1],15% and 29%
same,Population Tubulin-Different-Phenotype (%),[1],22% and 48%
same,Total Cell Count,[1],136 and 93
same,Population Apoptotic (%),[2],48% and 28%
same,Population Fragmented Nuclei (%),[2],15% and 42%
same,Population Healthy Nuclei (%),[2],67% and 32%
same,Population Hoechst High Intensity Objects (%),[2],1% and 8%
same,Population Membrane Permeable-Phenotype (%),[2],2% and 9%
same,Population Mitochondria Different-Phenotype (%),[2],5% and 12%
same,Population Mitotic Cells (%),[2],51% and 72%
same,Population Normal (%),[2],98% and 91%
same,Population Pyknosed Nuclei (%),[2],17% and 24%
same,Population Tubulin-Different-Phenotype (%),[2],23% and 36%
same,Total Cell Count,[2],179 and 110
same,Population Apoptotic (%),[3],40% and 27%
same,Population Fragmented Nuclei (%),[3],19% and 39%
same,Population Healthy Nuclei (%),[3],68% and 38%
same,Population Hoechst High Intensity Objects (%),[3],2% and 7%
same,Population Mitochondria Different-Phenotype (%),[3],3%
same,Population Mitotic Cells (%),[3],60% and 72%
same,Population Normal (%),[3],97% and 92%
same,Population Pyknosed Nuclei (%),[3],11% and 22%
same,Total Cell Count,[3],131 and 88
same,Population Apoptotic (%),[4],70% and 35%
same,Population Healthy Nuclei (%),[4],70% and 33%
same,Population Hoechst High Intensity Objects (%),[4],4% and 11%
same,Population Membrane Permeable-Phenotype (%),[4],0% and 5%
same,Population Mitochondria Different-Phenotype (%),[4],6% and 11%
same,Population Mitotic Cells (%),[4],29% and 65%
same,Population Normal (%),[4],95% and 88%
same,Population Pyknosed Nuclei (%),[4],16% and 18%
same,Population Tubulin-Different-Phenotype (%),[4],22% and 41%
same,Total Cell Count,[4],170 and 120
same,Population Apoptotic (%),[5],61% and 50%
same,Population Fragmented Nuclei (%),[5],21% and 45%
same,Population Healthy Nuclei (%),[5],68% and 32%
same,Population Hoechst High Intensity Objects (%),[5],1% and 5%
same,Population Membrane Permeable-Phenotype (%),[5],0% and 3%
same,Population Mitochondria Different-Phenotype (%),[5],3% and 7%
same,Population Mitotic Cells (%),[5],38% and 50%
same,Population Normal (%),[5],98% and 94%
same,Population Pyknosed Nuclei (%),[5],9% and 22%
same,Population Tubulin-Different-Phenotype (%),[5],23% and 57%
same,Total Cell Count,[5],137 and 85
same,Population Apoptotic (%),[6],84% and 50%
same,Population Fragmented Nuclei (%),[6],20% and 44%
same,Population Healthy Nuclei (%),[6],63% and 38%
same,Population Hoechst High Intensity Objects (%),[6],7% and 5%
same,Population Membrane Permeable-Phenotype (%),[6],0% and 15%
same,Population Mitochondria Different-Phenotype (%),[6],11% and 5%
same,Population Normal (%),[6],92% and 94%
same,Population Pyknosed Nuclei (%),[6],16% and 17%
same,Population Tubulin-Different-Phenotype (%),[6],28% and 50%
same,Total Cell Count,[6],162 and 110
Cc1noc(-c2ccc(-c3ccc(CC(=O)O)cc3)cc2)c1NC(=O)O[C@H](C)c1ccccc1Cl,Population Apoptotic (%),[1],22% and 58%
same,Population Fragmented Nuclei (%),[1],14% and 21%
same,Population Healthy Nuclei (%),[1],77% and 60%
same,Population Hoechst High Intensity Objects (%),[1],0% and 5%
same,Population Membrane Permeable-Phenotype (%),[1],0% and 5%
same,Population Mitochondria Different-Phenotype (%),[1],1% and 2%
same,Population Mitotic Cells (%),[1],77% and 41%
same,Population Normal (%),[1],100% and 95%
same,Population Pyknosed Nuclei (%),[1],8% and 18%
same,Population Tubulin-Different-Phenotype (%),[1],10% and 26%
same,Total Cell Count,[1],106 and 140
same,Population Apoptotic (%),[2],40% and 29%
same,Population Fragmented Nuclei (%),[2],20% and 17%
same,Population Healthy Nuclei (%),[2],62% and 45%
same,Population Hoechst High Intensity Objects (%),[2],1% and 6%
same,Population Membrane Permeable-Phenotype (%),[2],1% and 2%
same,Population Mitochondria Different-Phenotype (%),[2],6% and 10%
same,Population Mitotic Cells (%),[2],60% and 70%
same,Population Normal (%),[2],98% and 93%
same,Population Pyknosed Nuclei (%),[2],17% and 36%
same,Population Tubulin-Different-Phenotype (%),[2],31% and 57%
same,Total Cell Count,[2],119 and 90
same,Population Apoptotic (%),[3],20% and 52%
same,Population Fragmented Nuclei (%),[3],16% and 30%
same,Population Healthy Nuclei (%),[3],78% and 57%
same,Population Hoechst High Intensity Objects (%),[3],0% and 2%
same,Population Membrane Permeable-Phenotype (%),[3],0% and 1%
same,Population Mitochondria Different-Phenotype (%),[3],1% and 7%
same,Population Mitotic Cells (%),[3],80% and 47%
same,Population Normal (%),[3],100% and 97%
same,Population Pyknosed Nuclei (%),[3],4% and 12%
same,Population Tubulin-Different-Phenotype (%),[3],10% and 28%
same,Total Cell Count,[3],102 and 161
same,Population Apoptotic (%),[4],50% and 32%
same,Population Fragmented Nuclei (%),[4],20% and 26%
same,Population Healthy Nuclei (%),[4],68% and 41%
same,Population Hoechst High Intensity Objects (%),[4],1%
same,Population Membrane Permeable-Phenotype (%),[4],0%
same,Population Mitochondria Different-Phenotype (%),[4],7% and 10%
same,Population Mitotic Cells (%),[4],50% and 67%
same,Population Normal (%),[4],98%
same,Population Pyknosed Nuclei (%),[4],11% and 31%
same,Population Tubulin-Different-Phenotype (%),[4],29% and 65%
same,Total Cell Count,[4],122 and 98
same,Population Apoptotic (%),[5],44% and 60%
same,Population Fragmented Nuclei (%),[5],18% and 35%
same,Population Healthy Nuclei (%),[5],73% and 55%
same,Population Hoechst High Intensity Objects (%),[5],1% and 2%
same,Population Membrane Permeable-Phenotype (%),[5],1% and 5%
same,Population Mitochondria Different-Phenotype (%),[5],1% and 3%
same,Population Mitotic Cells (%),[5],55% and 40%
same,Population Normal (%),[5],98% and 97%
same,Population Pyknosed Nuclei (%),[5],8%
same,Population Tubulin-Different-Phenotype (%),[5],16% and 25%
same,Total Cell Count,[5],112 and 171
same,Population Apoptotic (%),[6],23% and 39%
same,Population Fragmented Nuclei (%),[6],30% and 40%
same,Population Healthy Nuclei (%),[6],55% and 37%
same,Population Hoechst High Intensity Objects (%),[6],4% and 2%
same,Population Membrane Permeable-Phenotype (%),[6],2% and 0%
same,Population Mitochondria Different-Phenotype (%),[6],4% and 10%
same,Population Mitotic Cells (%),[6],76% and 60%
same,Population Normal (%),[6],95% and 97%
same,Population Pyknosed Nuclei (%),[6],13% and 22%
same,Population Tubulin-Different-Phenotype (%),[6],35% and 69%
same,Total Cell Count,[6],133 and 107
